From paper PMC5018460 (Bioorganic & medicinal chemistry letters, 2016)

How the values were obtained:
HIV-1 integrase (IN) = HIV-1 integrase (IN) (Human immunodeficiency virus type 1 group M subtype B, UniProt P12497); experiment: HTRF-based LEDGF/p75-dependent integration assay; format: biochemical; settings: for activity in the LEDGF/p75-dependent integration assay: at concentrations up to 100 μM
Outline: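 Homogeneous time-resolved fluorescence read-out of integration in the presence of LEDGF/p75. Reactions run in neutral buffer, so carboxylic acid test compounds are present as the carboxylate anion. The format is said to detect integrase inhibitors acting by different mechanisms.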

HIV-1 IN (WT) = HIV-1 IN (WT) (Human immunodeficiency virus type 1 group M subtype B, UniProt P12497); experiment: biochemical
A128T mutant HIV-1 IN = A128T mutant HIV-1 IN (Human immunodeficiency virus type 1 group M subtype B, UniProt P12497, A1275T); experiment: HTRF-based aberrant IN multimerization assay, A128T mutant IN; format: biochemical

Row | SMILES | IC50 (HIV-1 integrase (IN)) [µM] | activity in the LEDGF/p75-dependent integration assay (HIV-1 integrase (IN)) | IC50 (HIV-1 IN (WT)) [µM] | IC50 (A128T mutant HIV-1 IN) [µM]
1 | Cn1c(CC(OC(C)(C)C)C(=O)O)c(-c2ccccc2)c2ccccc21 (stereo not drawn) [Compound 10] | > 100 | failed to show any activity | – | –
2 | COc1ccc(-n2c(C(OC(C)(C)C)C(=O)O)c(C)c3ccccc32)cc1 (stereo not drawn) [Compound 15] | > 100 | failed to show any activity | – | –
3 | Cn1c(C(OC(C)(C)C)C(=O)O)c(-c2ccc3c(c2)CCCO3)c2ccccc21 (stereo not drawn) [Compound 5c] | – | – | 16.1 ± 2 | 16 ± 1.4
